# Measured values reported in the array DNA melting data of Ke et al. (doi:10.1101/2024.01.08.574731).
# Legend:
# [1] = folding enthalpy; higher = less favourable; fluorescence melt of hairpins on a sequencing array, two-state fit; details: sodium 0.088 M
# In short: (§1)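 Folding enthalpy and melting temperature were estimated with bootstrapped two-state fits and combined across four replicates by inverse-variance weighting, with fitted temperatures raised by 9.35 °C to match UV melts. The data were Cy3 fluorescence of library hairpins, with annealed Cy3 and quencher oligos, on a sequenced MiSeq flow cell in 50 mM Na-HEPES pH 8.0, 25 mM NaCl, imaged in 2.5 °C steps up to 60 °C and normalised to pre-quench Cy3 and control constructs.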
# [2] = melting temperature; fluorescence melt of hairpins on a sequencing array, two-state fit, raised by 9.35 °C to match UV melts; details: sodium 0.088 M
# In short: as §1
sequence,measurement,setting,value
GATCGCATGGGCGATC ((((((....)))))),folding enthalpy,[1],-40.5 kcal/mol
same,Tm,[2],68.5 °C
GATCCCTGGGGGATC ((((((...)))))),folding enthalpy,[1],-40.5 kcal/mol
same,Tm,[2],62.2 °C
GCTGTAGGAAACTGCAGC ((((.((....)).)))),folding enthalpy,[1],-43.3 kcal/mol
same,Tm,[2],52.6 °C
GTCGGCGAAAGCCTGGAC ((((((....)))..))),folding enthalpy,[1],-15.2 kcal/mol
same,Tm,[2],45 °C
GGGCAGAAATGCCC (((((....))))),folding enthalpy,[1],-24 kcal/mol
same,Tm,[2],65.2 °C
GATCGCGCGAAAGCGATC (((..(((....)))))),folding enthalpy,[1],-25.8 kcal/mol
same,Tm,[2],60.1 °C
GTCCCCGAAAGGGCGGAC ((((((....)))..))),folding enthalpy,[1],-15.4 kcal/mol
same,Tm,[2],42.8 °C
GCCAGCGAAAGCTTGGC ((((((....))).))),folding enthalpy,[1],-27.4 kcal/mol
same,Tm,[2],63.9 °C
GACCACGAAAGTGTAGTC ((((((....)))..))),folding enthalpy,[1],-18.6 kcal/mol
same,Tm,[2],41.1 °C
GTTATCGGAAACGACAAC (((.(((....))).))),folding enthalpy,[1],-19.8 kcal/mol
same,Tm,[2],36.4 °C
GTGTTGGGAAACCAACAC (((((((....))))))),folding enthalpy,[1],-43.1 kcal/mol
same,Tm,[2],63.5 °C
GAGTCCGGAAACGAACTC ((((.((....)).)))),folding enthalpy,[1],-34.6 kcal/mol
same,Tm,[2],41.7 °C
GGTTTTCGAAAGAAGACC (((.(((....))).))),folding enthalpy,[1],-31.4 kcal/mol
same,Tm,[2],48.1 °C
GTGGTCGAAAGACCCAC ((((((....))).))),folding enthalpy,[1],-13.2 kcal/mol
same,Tm,[2],51.1 °C
GTCCGAGGAAACTCAGAC (((.(((....))).))),folding enthalpy,[1],-21.4 kcal/mol
same,Tm,[2],35.9 °C
GAGGTCACGAAAGTGCTC (((..(((....)))))),folding enthalpy,[1],-13.4 kcal/mol
same,Tm,[2],30.7 °C
GATCACCGCCGTGATC ((((((....)))))),folding enthalpy,[1],-48.4 kcal/mol
same,Tm,[2],54.4 °C
GGATATCGAAAGATCTCC (((.(((....))).))),folding enthalpy,[1],-30.9 kcal/mol
same,Tm,[2],39.1 °C
GACTCGGGAAACTGGGTC (((.(.(....).).))),folding enthalpy,[1],-29.9 kcal/mol
same,Tm,[2],38 °C
GGTCGCGGAAACGTGACC ((((.((....)).)))),folding enthalpy,[1],-51.2 kcal/mol
same,Tm,[2],63.5 °C
GCACCAGCGAAAGCTTGC (((..(((....)))))),folding enthalpy,[1],-11.8 kcal/mol
same,Tm,[2],38.1 °C
GGCGAGGGAAACCTCACC ((.((((....)))).)),folding enthalpy,[1],-31.7 kcal/mol
same,Tm,[2],48.5 °C
GGCAACGGAAACGTCGCC (((.(((....))).))),folding enthalpy,[1],-46.8 kcal/mol
same,Tm,[2],52.8 °C
CGGCCGGAAACGGTCCG ((((((....))).))),folding enthalpy,[1],-32 kcal/mol
same,Tm,[2],57.7 °C
GATCATATCGATGATC ((((((....)))))),folding enthalpy,[1],-34.3 kcal/mol
same,Tm,[2],47.4 °C
GTACATGCGAAAGCATAC (((..(((....)))))),folding enthalpy,[1],-8.62 kcal/mol
same,Tm,[2],28.7 °C
GATCATAACGATGATC ((((((....)))))),folding enthalpy,[1],-31.5 kcal/mol
same,Tm,[2],45.9 °C
ACATCGAAAGATGT (((((....))))),folding enthalpy,[1],-19.6 kcal/mol
same,Tm,[2],52.6 °C
GATCGCACAAGCGATC ((((((....)))))),folding enthalpy,[1],-37 kcal/mol
same,Tm,[2],69.3 °C
GGTCACGAAAGTGGGACC ((((((....)))..))),folding enthalpy,[1],-23.4 kcal/mol
same,Tm,[2],48 °C
GGGGACGGAAACATCCCC (((((.(....).))))),folding enthalpy,[1],-32.8 kcal/mol
same,Tm,[2],47 °C
GCTCACGAAAGTGGTAGC ((((((....)))..))),folding enthalpy,[1],-19.7 kcal/mol
same,Tm,[2],44.7 °C
GGGTGGCGAAAGCCCCC (((.(((....)))))),folding enthalpy,[1],-17.3 kcal/mol
same,Tm,[2],66.9 °C
GCGTCACGAAAGTGTCGC (((.(((....))).))),folding enthalpy,[1],-42.4 kcal/mol
same,Tm,[2],63.4 °C
GGAGACGGAAACGTCTTC (.(((((....))))).),folding enthalpy,[1],-17.4 kcal/mol
same,Tm,[2],50.7 °C
GTGTTGGCGAAAGCCCAC (((..(((....)))))),folding enthalpy,[1],-15.6 kcal/mol
same,Tm,[2],47 °C
GTAATCGGAAACGATCAC ((.((((....)))).)),folding enthalpy,[1],-25 kcal/mol
same,Tm,[2],33.9 °C
GAGCGAGAAATCGCTC ((((((....)))))),folding enthalpy,[1],-30.4 kcal/mol
same,Tm,[2],67.4 °C
GATCCGGGACCGGATC ((((((....)))))),folding enthalpy,[1],-44.4 kcal/mol
same,Tm,[2],65.4 °C
GCTAAGGGAAACCTCAGC (((.(((....))).))),folding enthalpy,[1],-27.4 kcal/mol
same,Tm,[2],34.2 °C
GCGCACGAAAGTGAACGC ((((((....)))..))),folding enthalpy,[1],-31.2 kcal/mol
same,Tm,[2],54.5 °C
GGTCACGGAAACGTGGTC (..((((....))))..),folding enthalpy,[1],-16.8 kcal/mol
same,Tm,[2],39.6 °C
GACGGTGGAAACGCCGTC (((((.(....).))))),folding enthalpy,[1],-37.7 kcal/mol
same,Tm,[2],62.9 °C
GTGCATCGAAAGATCCAC (((.(((....))).))),folding enthalpy,[1],-28.2 kcal/mol
same,Tm,[2],38.1 °C
GCATGCGAAAGCATGTGC ((((((....)))..))),folding enthalpy,[1],-15.5 kcal/mol
same,Tm,[2],64 °C
GGAGATCGAAAGATGTCC (((.(((....))).))),folding enthalpy,[1],-29.5 kcal/mol
same,Tm,[2],50.4 °C
GGCGCCGAAAGGCTTGCC ((((((....)))..))),folding enthalpy,[1],-19.9 kcal/mol
same,Tm,[2],53.4 °C
GATCGTTTCGACGATC ((((((....)))))),folding enthalpy,[1],-43.1 kcal/mol
same,Tm,[2],57.7 °C
GCAGTCGAAAGACAGTGC ((((((....)))..))),folding enthalpy,[1],-18.4 kcal/mol
same,Tm,[2],45.1 °C
GCGGCCACGAAAGTGCGC (((..(((....)))))),folding enthalpy,[1],-17.4 kcal/mol
same,Tm,[2],52.7 °C
GATCCCTCCGGGATC ((((((...)))))),folding enthalpy,[1],-44.2 kcal/mol
same,Tm,[2],67.7 °C
GTTAAACCGAAAGGTAAC (((..(((....)))))),folding enthalpy,[1],-15.2 kcal/mol
same,Tm,[2],29.9 °C
GATCGGGTCTCCGATC ((((((....)))))),folding enthalpy,[1],-41.2 kcal/mol
same,Tm,[2],59.1 °C
GTTATTCGAAAGAACAAC (((.(((....))).))),folding enthalpy,[1],-20.6 kcal/mol
same,Tm,[2],30.5 °C
GTCGCTTCGAAAGAAGAC (((..(((....)))))),folding enthalpy,[1],-9.98 kcal/mol
same,Tm,[2],33.9 °C
CGGATCGGAAACGACCCG (((.(((....))).))),folding enthalpy,[1],-38.1 kcal/mol
same,Tm,[2],50 °C
GTTTTTGGAAACAAAAGC (.(((((....))))).),folding enthalpy,[1],-29.6 kcal/mol
same,Tm,[2],35.6 °C
GAGTAAGCGAAAGCTCTC (((..(((....)))))),folding enthalpy,[1],-13.4 kcal/mol
same,Tm,[2],35.7 °C
GAGTAACGAAAGTTGCTC (((.(((....))).))),folding enthalpy,[1],-52 kcal/mol
same,Tm,[2],53.2 °C
GATCCGTCGCGGATC ((((((...)))))),folding enthalpy,[1],-35.8 kcal/mol
same,Tm,[2],59 °C
GCACGCGAAAGCGTTTGC ((((((....)))..))),folding enthalpy,[1],-10.6 kcal/mol
same,Tm,[2],42.9 °C
GGTCAAGGAAACTTGACC (((((((....))))))),folding enthalpy,[1],-43 kcal/mol
same,Tm,[2],63.5 °C
GTCGGTCGAAAGACGGAC (((.(((....))).))),folding enthalpy,[1],-34.8 kcal/mol
same,Tm,[2],59.1 °C
GGTAACGAAAGTTGACC ((((((....))).))),folding enthalpy,[1],-20.6 kcal/mol
same,Tm,[2],39.2 °C
GGTCTTGGAAACGAGATC (.(((.(....).))).),folding enthalpy,[1],-17.8 kcal/mol
same,Tm,[2],30.7 °C
CGCTTCGGAAACGATGCG (((.(((....))).))),folding enthalpy,[1],-43.3 kcal/mol
same,Tm,[2],54.6 °C
GTTTTTCGAAAGAACAAC (((.(((....))).))),folding enthalpy,[1],-17.8 kcal/mol
same,Tm,[2],34.3 °C
GGACTCGAAAGAGGGTCC ((((((....)))..))),folding enthalpy,[1],-21 kcal/mol
same,Tm,[2],43.9 °C
GATCGGCTTTCCGATC ((((((....)))))),folding enthalpy,[1],-37 kcal/mol
same,Tm,[2],58.6 °C
GCTGCTGGAAACGGTAGC (((.(.(....).).))),folding enthalpy,[1],-31.3 kcal/mol
same,Tm,[2],41.3 °C
GAAACCGAAAGGTTTC ((((((....)))))),folding enthalpy,[1],-29.4 kcal/mol
same,Tm,[2],67.1 °C
GCGGAAGGAAACTTCCAC (.(((((....))))).),folding enthalpy,[1],-15.9 kcal/mol
same,Tm,[2],37.4 °C
GCGACCGAAAGGTAGCGC ((((((....)))..))),folding enthalpy,[1],-31.7 kcal/mol
same,Tm,[2],68.5 °C
GCGTACTTACGC ((((....)))),folding enthalpy,[1],-26.1 kcal/mol
same,Tm,[2],54.7 °C
GCCCACTCGAAAGAGGGC (((..(((....)))))),folding enthalpy,[1],-22.5 kcal/mol
same,Tm,[2],50.6 °C
GCCTAGCGAAAGCTCTGC ((..(((....)))..)),folding enthalpy,[1],-11.7 kcal/mol
same,Tm,[2],34.3 °C
GTACGACGAAAGTCCTAC (((.(((....))).))),folding enthalpy,[1],-13.2 kcal/mol
same,Tm,[2],31.9 °C
GCGTAGGGAAACTTACGC (((((.(....).))))),folding enthalpy,[1],-39.4 kcal/mol
same,Tm,[2],50.4 °C
GTACCCGAAAGGGCTAC ((((((....))).))),folding enthalpy,[1],-15.3 kcal/mol
same,Tm,[2],40.2 °C
GATCCTTGAGAGGATC ((((((....)))))),folding enthalpy,[1],-42.5 kcal/mol
same,Tm,[2],53.6 °C
GCGAAGGGAAACTTTCGC (((((.(....).))))),folding enthalpy,[1],-30.2 kcal/mol
same,Tm,[2],51 °C
GTTGACGGAAACGTCGAC ((.((((....)))).)),folding enthalpy,[1],-43.4 kcal/mol
same,Tm,[2],54.8 °C
GATCCTTAACAGGATC ((((((....)))))),folding enthalpy,[1],-36.3 kcal/mol
same,Tm,[2],49 °C
GCGCCCGAAAGGGGCCGC ((((((....)))..))),folding enthalpy,[1],-16.4 kcal/mol
same,Tm,[2],61.4 °C
CGCTCGGAAACGACAGCG ((((((....)))..))),folding enthalpy,[1],-25.5 kcal/mol
same,Tm,[2],45 °C
GATCTATTGCTAGATC ((((((....)))))),folding enthalpy,[1],-32.8 kcal/mol
same,Tm,[2],40.5 °C
GGCTTGGGAAACCAGGCC (((.(((....))).))),folding enthalpy,[1],-49 kcal/mol
same,Tm,[2],56.1 °C
GGAAATGGAAACATCTCC (((.(((....))).))),folding enthalpy,[1],-9.93 kcal/mol
same,Tm,[2],25.1 °C
GGTAACGGAAACATTACC (((((.(....).))))),folding enthalpy,[1],-21.2 kcal/mol
same,Tm,[2],31.5 °C
GCACGCGAAAGCGATGC ((((((....))).))),folding enthalpy,[1],-21.3 kcal/mol
same,Tm,[2],65.2 °C
GGTGTCGGAAACAACACC (((((.(....).))))),folding enthalpy,[1],-36.1 kcal/mol
same,Tm,[2],45.2 °C
GCTTCGGGAAACCGAGGC ((.((((....)))).)),folding enthalpy,[1],-42.3 kcal/mol
same,Tm,[2],53.5 °C
